# Measurements gathered from unrelated publications.
# Compare with care: the assays were run in different laboratories.
# Target: Serine/threonine-protein kinase 10 (STK10, Homo sapiens, UniProt O94804)
SMILES,assay,conditions,quantity,value
COc1cc(Nc2ncc(F)c(Nc3ccc4c(n3)NC(=O)C(C)(C)O4)n2)cc(OC)c1OC,binding,10 µM,inhibition,100%
CC(C)(C)c1cc(C=C(C#N)C#N)cc(Br)c1O,"enzyme activity, inhibitor",0.5 µM,remaining activity,95.4%
Cc1nn(C)cc1-c1nc2c(N3CCN(Cc4ccc(Cl)cc4)CC3)c(Cl)cnc2[nH]1,"binding, competition with immobilised ligand",1 µM,remaining binding,100%
Cn1cncc1[C@@](O)(COc1ccc(C#N)cc1-c1ccc(OC(F)(F)F)cc1)c1ccc(C#N)cc1,"cell-free assay, competition with immobilised ligand",1 µM,remaining binding,100%
COc1ncccc1-c1cnn2ccc(N3CCN(C(=O)OC(C)C)CC3)nc12,"binding, competition with immobilised ligand",1 µM,remaining binding,63%
O=c1[nH]c2ccccc2n1C1CCN(Cc2ccc(-c3[nH]c4cc5ncnc5cc4nc3-c3ccccc3)cc2)CC1,cell-free assay,0.5 µM,remaining signal,92.6%
Nc1ncc(-c2nc(N3CCOCC3)nc(N3CCOCC3)n2)c(C(F)F)n1,"binding, competition with immobilised ligand",10 µM,remaining binding,64%
N#CC1(c2ccccn2)CCN(Cc2cc(C(=O)O)c(=O)n3ccccc23)CC1,"cell-free assay, competition with immobilised ligand",1 µM,remaining binding,100%
